Measured values published in ChEMBL document CHEMBL3259771, “Probing the aurone scaffold against Plasmodium falciparum: design, synthesis and antimalarial activity” (Eur J Med Chem, 2014).
Values after ≈ are worked out from the molar mass of the structure shown. Active and inactive are the calls of the source. The calls are words filed in the database; no cut-off is given here.

Tests used:
[1] = Inhibition of Plasmodium falciparum falcipain-2
[2] = Selectivity index, ratio of EC50 for HEK293T cells to IC50 for chloroquine-resistant ring stage Plasmodium falciparum W2; format: functional, HEK-293T
Plasmodium falciparum [3] = assay: Antiplasmodial activity against chloroquine-resistant ring stage Plasmodium falciparum W2 infected in human RBC after 48 hrs by flow cytometric analysis; format: functional, organism-based; conditions: W2, 48 h
Summary of the method: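 Ring-stage W2 parasites at 1% in human erythrocytes, synchronized with 5% sorbitol. Incubated with compound 48 h at 37 °C in RPMI-1640 with 25 mM HEPES pH 7.4, 10% heat-inactivated human serum (or 0.5% Albumax/2% human serum) and hypoxanthine, under 3% O₂/5% CO₂/[…]. Cells fixed in 2% formaldehyde, stained in PBS with NH₄Cl, 0.1% Triton X-100 and 1 nM YOYO-1, then counted by flow cytometry.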

HEK-293T = assay: Cytotoxicity against HEK293T cells after 48 hrs by MTT assay; format: cell-based; conditions: Homo sapiens
Plasmodium falciparum [4] = assay: Inhibition of Plasmodium falciparum falcipain-2 up to 50 uM
[5] = Inhibition of hemozoin-like crystal formation up to 1 mM after 5 days; format: functional
Summary of the method: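 Hemozoin-like crystal stock suspension sonicated 3 min and diluted in fresh broth medium. Compounds in wells at 0–1000 final concentration after 0.22 filtration. Incubated at 37 °C, 5% CO₂, 5 days, then scored for presence or absence of crystal growth. Triplicate.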

[6] = Vacuolar accumulation ratio of the compound; format: ADME
Summary of the method: (§1)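 Calculated rather than measured. VAR: predicted trapping in acidic digestive vacuole from pH-dependent water/lipid distribution (log D). LAR: expected fraction concentrating in the vacuole's lipid component.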

[7] = Water-lipid distribution coefficient, log D of the compound at pH 7.4; format: physicochemical
[8] = Lipid accumulation ratio of the compound; format: physicochemical; summary of the method: as §1
[9] = Water-lipid distribution coefficient, log D of the compound at pH 5.2; format: physicochemical
Plasmodium falciparum [10] = assay: Antimalarial activity against chloroquine-resistant ring stage Plasmodium falciparum Dd2 infected in human erythrocytes after 48 hrs by SYBR Green I staining-based isobologram method in presence of chloroquine; format: functional
Summary of the method: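 Fixed-ratio isobologram: IC50s of each drug alone found first, then 2-fold dilution dose-response series at IC50 ratios 5:0, 4:1, 3:2, 2:3, 1:4, 0:5. Early ring-stage parasitized erythrocytes at 1% parasitaemia, 3% haematocrit, triplicate wells, 48 h at 37 °C. Growth read by SYBR Green I fluorescence, nonlinear regression. Interaction from sum of FICs (IC50 in combination/IC50 alone).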

[11] = Inhibition of hemozoin-like crystal formation after 5 days; format: functional; conditions: 120 h
Summary of the method: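 Hemozoin-like crystal stock suspension sonicated 3 min, diluted in fresh broth. Compounds 0.22-filtered, then added across a 0–1000 final range. Incubated 37 °C, 5% CO2 for 5 days, scored for presence or absence of crystal growth. Triplicate.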

MIC [11]	Compound	IC50 [1]	Selectivity Index [2]	IC50 (Plasmodium falciparum [3])	EC50 (HEK-293T)	inhibition (Plasmodium falciparum [4])	inhibition [5]	Ratio [6]	logD [7]	Ratio [8]	logD [9]	CI (Plasmodium falciparum [10])
–	COc1cccc2c1O/C(=C\c1ccc(Cl)cc1Cl)C2=O	18.6 µM	>21	4.8 µM	> 100 µM	–	–	–	–	–	–	–
–	O=C1/C(=C/c2ccc(F)cc2F)Oc2ccccc21	–	>10	> 10 µM	> 100 µM	inactive	–	–	–	–	–	–
–	Cc1ccc(Oc2ccc(/C=C3\Oc4ccccc4C3=O)cc2)cc1	–	>10	> 10 µM	> 100 µM	inactive	–	–	–	–	–	–
–	O=C1/C(=C/c2ccc(-c3ccccc3)cc2)Oc2ccccc21	–	>10	> 10 µM	> 100 µM	inactive	–	–	–	–	–	–
–	O=C1/C(=C/c2ccc(Oc3ccc(Cl)cc3)cc2)Oc2ccccc21	–	>10	> 10 µM	> 100 µM	inactive	–	–	–	–	–	–
–	COc1cccc2c1O/C(=C\c1ccc(F)cc1F)C2=O	–	>10	> 10 µM	> 100 µM	inactive	–	–	–	–	–	–
–	COc1cc(/C=C2\Oc3ccccc3C2=O)cc(OC)c1OC	–	>10	> 10 µM	> 100 µM	inactive	–	–	–	–	–	–
–	O=C1/C(=C/c2ccc(-c3ccc(Cl)cc3)cc2)Oc2ccccc21	–	>10	> 10 µM	> 100 µM	inactive	–	–	–	–	–	–
–	CN1CCN(Cc2c(O)ccc3c2O/C(=C\c2ccccc2)C3=O)CC1	–	>25	4.01 µM	> 100 µM	–	inactive	22589	1.02	10.6	-3.33	–
–	O=C1/C(=C/c2ccccc2)Oc2cc(-c3ccc(F)cc3)ccc21	–	>10	> 10 µM	> 100 µM	inactive	–	–	–	–	–	–
–	O=C1/C(=C/c2ccccc2)Oc2cc(-c3ccccc3)ccc21	–	>10	> 10 µM	> 100 µM	inactive	–	–	–	–	–	–
–	Nc1ccc(-c2ccc3c(c2)O/C(=C\c2ccccc2)C3=O)cn1	–	>33	3.03 µM	> 100 µM	inactive	inactive	9.2	5.18	150233	4.21	–
–	O=C1/C(=C/c2ccc(Cc3ccccc3)cc2)Oc2ccccc21	–	>12	7.34 µM	87 µM	inactive	–	–	–	–	–	–
–	COc1cc(/C=C2\Oc3c(OC)cccc3C2=O)cc(OC)c1OC	–	>10	> 10 µM	> 100 µM	inactive	–	–	–	–	–	–
–	O=C1/C(=C/c2ccc(Br)cc2)Oc2ccccc21	–	>31	3.21 µM	> 100 µM	inactive	–	–	–	–	–	–
–	Nc1ccc(-c2cccc(/C=C3\Oc4ccccc4C3=O)c2)cn1	–	>31	2.56 µM	79 µM	inactive	inactive	9.2	3.67	4643	2.7	–
–	O=C1/C(=C/c2ccc(-c3ccc(F)cc3)cc2)Oc2ccccc21	–	>10	> 10 µM	> 100 µM	inactive	–	–	–	–	–	–
–	O=C1/C(=C/c2cccc(-c3ccc(Cl)cc3)c2)Oc2ccccc21	–	>10	> 10 µM	> 100 µM	inactive	–	–	–	–	–	–
–	CN(C)c1ccc(/C=C2\Oc3ccccc3C2=O)cc1	–	>13	7.99 µM	> 100 µM	inactive	–	–	–	–	–	–
–	O=C1/C(=C/c2ccccc2Br)Oc2ccccc21	–	>10	> 10 µM	> 100 µM	inactive	–	–	–	–	–	–
–	O=C1/C(=C/c2ccccc2)Oc2cc(O)ccc21	–	>10	> 10 µM	> 100 µM	inactive	–	–	–	–	–	–
–	O=C1/C(=C/c2ccccc2)Oc2c1ccc(O)c2CN1CCOCC1	–	>30	3.34 µM	> 100 µM	–	inactive	17.2	2.42	265	1.19	1.06

MIC [11]	Compound	IC50 [1]	Selectivity Index [2]	IC50 (Plasmodium falciparum [3])	EC50 (HEK-293T)	inhibition (Plasmodium falciparum [4])	inhibition [5]	Ratio [6]	logD [7]	Ratio [8]	logD [9]	CI (Plasmodium falciparum [10])
–	O=C1/C(=C/c2ccc(Cl)cc2Cl)Oc2cc(O)ccc21	–	>10	> 10 µM	> 100 µM	inactive	–	–	–	–	–	–
–	O=Cc1ccc(-c2cccc(/C=C3\Oc4ccccc4C3=O)c2)cc1	–	>10	> 10 µM	> 100 µM	inactive	–	–	–	–	–	–
–	O=C1/C(=C/c2ccc(Cl)cc2Cl)Oc2ccccc21	–	<6.8	> 10 µM	68 µM	inactive	–	–	–	–	–	–
–	COc1cc(/C=C2\Oc3cc(O)ccc3C2=O)cc(OC)c1OC	–	>10	> 10 µM	> 100 µM	inactive	–	–	–	–	–	–
–	O=C1/C(=C/c2cccc(Cc3ccccc3)c2)Oc2ccccc21	–	>31	2.31 µM	71 µM	inactive	–	–	–	–	–	–
–	O=C1/C(=C/c2ccc(NCc3ccccc3)cc2)Oc2ccccc21	–	>20	5 µM	> 100 µM	inactive	–	–	–	–	–	–
–	COc1cccc2c1O/C(=C\c1ccccc1)C2=O	–	>10	> 10 µM	> 100 µM	inactive	–	–	–	–	–	–
–	O=C1/C(=C/c2ccc(F)cc2F)Oc2cc(O)ccc21	–	>10	> 10 µM	> 100 µM	inactive	–	–	–	–	–	–
–	O=Cc1ccc(-c2ccc(/C=C3\Oc4ccccc4C3=O)cc2)cc1	–	>10	> 10 µM	> 100 µM	inactive	–	–	–	–	–	–
–	O=C1/C(=C/c2cccc(-c3ccc(F)cc3)c2)Oc2ccccc21	–	>23	4.41 µM	> 100 µM	inactive	–	–	–	–	–	–
–	O=C1/C(=C/c2ccccc2)Oc2ccccc21 [(Z)-AURONE]	–	>10	> 10 µM	> 100 µM	inactive	–	–	–	–	–	–
–	O=C1/C(=C/c2cccc(Br)c2)Oc2ccccc21	–	>21	4.7 µM	> 100 µM	inactive	–	–	–	–	–	–
125 µM (≈ 40 µg/mL)	CCN(CC)CCCC(C)Nc1ccnc2cc(Cl)ccc12 (centres undefined) [CHLOROQUINE]	–	–	–	–	–	–	–	–	–	–	–
–	CCN(CC)Cc1c(O)ccc2c1O/C(=C\c1ccccc1)C2=O	–	>29	3.47 µM	> 100 µM	–	inactive	156	1.79	62	-0.4	–
–	Cc1ccc(Oc2ccc(/C=C3\Oc4cc(O)ccc4C3=O)cc2)cc1	–	>16	5.84 µM	95 µM	inactive	–	–	–	–	–	–
–	O=C1/C(=C/c2ccc(-c3cnc4ccccc4c3)cc2)Oc2ccccc21	–	>15	6.59 µM	> 100 µM	inactive	–	1.19	5.16	144366	5.08	–
–	O=C1/C(=C/c2cccc(-c3ccccc3)c2)Oc2ccccc21	–	>19	5.21 µM	> 100 µM	inactive	–	–	–	–	–	–
–	CN(C)c1ccc(/C=C2\Oc3cc(O)ccc3C2=O)cc1	–	>10	> 10 µM	> 100 µM	inactive	–	–	–	–	–	–
–	O=C1/C(=C/c2ccc(Nc3ccccc3)cc2)Oc2ccccc21	–	>12	8.59 µM	> 100 µM	inactive	–	–	–	–	–	–
–	O=C1/C(=C/c2ccccc2)Oc2c1ccc(O)c2CN1CCCCC1	–	>85	1.18 µM	> 100 µM	–	inactive	155	2.04	110	-0.15	–
–	O=C1/C(=C/c2ccc(Oc3ccc(Cl)cc3)cc2)Oc2cc(O)ccc21	–	>1	9.88 µM	12 µM	inactive	–	–	–	–	–	–
–	Nc1ccc(-c2ccc(/C=C3\Oc4ccccc4C3=O)cc2)cn1	–	>27	3.7 µM	> 100 µM	inactive	inactive	9.2	3.67	4643	2.7	–
